The test system of data set [1] is Staphylococcus aureus. Nature of the data set: Antimicrobial activity against methicillin-sensitive Staphylococcus aureus by broth microdilution/CLSI method. The class given is functional. Conditions: Staphylococcus aureus; read-out: MIC.
The nature of data set [2]: Percentage unbound in human plasma. The class given is ADME, cell-free.
For data set [3], the system named is Escherichia coli. Nature of the data set: Antimicrobial activity against wild-type Escherichia coli Eco523 by broth microdilution/CLSI method. The class given is functional. Conditions: Escherichia coli, Eco523; read-out: MIC.
Data set [4] has as its system Staphylococcus aureus. In words: Antimicrobial activity against methicillin, quinolone-resistant Staphylococcus aureus by broth microdilution/CLSI method. The class given is functional. The conditions noted are these: Staphylococcus aureus; read-out: MIC.
Data set [5] deals with Escherichia coli. In words: Antimicrobial activity against Escherichia coli tolC- by broth microdilution/CLSI method. The class given is functional. The conditions noted are these: Escherichia coli; read-out: MIC.
The test system of another data set is Moraxella catarrhalis. Nature of the data set: Antimicrobial activity against Moraxella catarrhalis by broth microdilution/CLSI method. The conditions noted are these: Moraxella catarrhalis; read-out: MIC. The class given is functional.
The nature of data set [6]: Ratio of MIC for methicillin, quinolone-resistant Staphylococcus aureus to fraction unbound in human plasma. The class given is ADME.
Another data set has as its system Streptococcus pneumoniae. In words: Antibacterial activity against Streptococcus pneumoniae by broth microdilution/CLSI method. Type of data set: functional. The conditions noted are these: Streptococcus pneumoniae; read-out: MIC.
A short description of data set [7]: Octanol-phosphate buffer distribution coefficient, log D of the compound at pH 7.4 by shake flask method. The class given is physicochemical.
For the next data set, the target named is DNA gyrase subunit B (Staphylococcus aureus, UniProt P0A0K8). Nature of the data set: Inhibition of ATPase activity of Staphylococcus aureus GyrB. The procedure, abridged:
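IC50 was determined against S. aureus GyrB in the routine screening assay. The enzyme concentration limits resolution below 10 nM.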

For a further data set, the system named is Streptococcus pyogenes. In words: Antimicrobial activity against Streptococcus pyogenes by broth microdilution/CLSI method. The class given is functional.
Data set [8] in a line: Solubility of the compound. Type of data set: physicochemical.
The test system of the next data set is Haemophilus influenzae. In words: Antimicrobial activity against Haemophilus influenzae by broth microdilution/CLSI method. The class given is functional. The conditions noted are these: Haemophilus influenzae; read-out: MIC.
A short description of data set [9]: Clearance in rat at 10 mg/kg, iv. The arrangement: dose 10 mg/kg, route intravenous. Conditions: in vivo. Type of data set: ADME, organism-based.

The structures appear in SMILES notation. Values after ≈ are worked out from the molar mass of the structure shown.

Chain of DNA gyrase subunit B (P0A0K8 whole entry): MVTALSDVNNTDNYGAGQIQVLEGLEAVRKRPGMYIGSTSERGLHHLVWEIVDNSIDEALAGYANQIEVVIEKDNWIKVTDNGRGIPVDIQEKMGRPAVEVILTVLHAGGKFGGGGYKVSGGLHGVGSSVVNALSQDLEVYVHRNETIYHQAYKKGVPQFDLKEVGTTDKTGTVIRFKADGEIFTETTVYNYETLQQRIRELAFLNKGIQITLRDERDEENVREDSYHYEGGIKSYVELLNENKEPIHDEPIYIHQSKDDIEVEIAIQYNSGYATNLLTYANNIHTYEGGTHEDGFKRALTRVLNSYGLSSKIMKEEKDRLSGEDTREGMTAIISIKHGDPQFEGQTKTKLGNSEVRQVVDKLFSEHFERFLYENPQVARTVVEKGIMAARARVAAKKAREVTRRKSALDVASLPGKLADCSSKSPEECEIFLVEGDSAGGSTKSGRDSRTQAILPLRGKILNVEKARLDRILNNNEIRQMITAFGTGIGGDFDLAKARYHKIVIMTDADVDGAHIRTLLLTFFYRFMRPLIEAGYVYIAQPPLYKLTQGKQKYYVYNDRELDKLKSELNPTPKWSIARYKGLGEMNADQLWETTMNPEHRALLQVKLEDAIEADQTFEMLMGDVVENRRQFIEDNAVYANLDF

With `CO[C@H]1CN(c2nc(-c3ncc[nH]3)c(C(=O)O)s2)CC[C@H]1NC(=O)c1[nH]c(C)c(Cl)c1Cl`, the MIC with Staphylococcus aureus [1] was 0.63 µg/mL (≈ 1.26 µM); in the data set on Escherichia coli [3], over 64 µg/mL; with Staphylococcus aureus [4], 1 µg/mL (≈ 2 µM); in the data set with Escherichia coli [5], under 0.06 µg/mL; in the data set with Moraxella catarrhalis it was under 0.06 µg/mL; in the data set with Streptococcus pneumoniae, under 0.06 µg/mL. The MIC worked out at 0.08 µg/mL (≈ 0.16 µM) in the data set on Streptococcus pyogenes and 1 µg/mL (≈ 2 µM) with Haemophilus influenzae. Besides, the fraction unbound in data set [2] is under 0.01. Besides, the Ratio in data set [6] came out at 100. Besides, the logD in data set [7] is over 2.5. Further, the IC50 against DNA gyrase subunit B is under 10 nM. For the same molecule, in [8], the solubility was under 1 µM.

Turning to `CO[C@H]1CN(c2nc(C(N)=O)c(C(=O)O)s2)CC[C@H]1NC(=O)c1[nH]c(C)c(Cl)c1Cl`, the MIC in the data set on Staphylococcus aureus [1] is 0.5 µg/mL (≈ 1.05 µM); with Escherichia coli [3], over 8 µg/mL; with Staphylococcus aureus [4], 0.5 µg/mL (≈ 1.05 µM); with Escherichia coli [5] it was 0.32 µg/mL (≈ 0.672 µM); in the data set on Moraxella catarrhalis it was 0.02 µg/mL (≈ 0.042 µM); in the data set with Streptococcus pneumoniae, 0.039 µg/mL (≈ 0.0819 µM). Moreover, the MIC was 0.039 µg/mL (≈ 0.0819 µM) against Streptococcus pyogenes and 0.16 µg/mL (≈ 0.336 µM) in the data set on Haemophilus influenzae. Moreover, in data set [2], the fraction unbound is 0.043. Also, the Ratio in data set [6] is 12. In [7], this molecule came in with a logD of 0.85. The molecule also gave an IC50 on DNA gyrase subunit B of under 10 nM. Also, the concentration in solution in data set [8] (solubility) came to 280 µM (≈ 133 µg/mL).

Consider `CO[C@H]1CN(c2nc(-c3cncc(OCCN(C)C)n3)c(C(=O)O)s2)CC[C@H]1NC(=O)c1[nH]c(C)c(Cl)c1Cl`, for which the MIC is 0.13 µg/mL (≈ 0.217 µM) in the data set with Staphylococcus aureus [1]; 60 µg/mL (≈ 100 µM) in the data set with Escherichia coli [3]; 0.19 µg/mL (≈ 0.317 µM) in the data set on Staphylococcus aureus [4]; 0.23 µg/mL (≈ 0.384 µM) with Escherichia coli [5]; 0.011 µg/mL (≈ 0.0184 µM) in the data set with Streptococcus pneumoniae; 0.031 µg/mL (≈ 0.0518 µM) in the data set on Streptococcus pyogenes. For the same molecule, the MIC with Haemophilus influenzae amounted to 0.23 µg/mL (≈ 0.384 µM). This molecule came in with a fraction unbound in data set [2] of 0.037. In [9], the clearance amounted to 9.6 mL/min/kg. Moreover, in [6], the Ratio amounted to 5.1. This molecule returned a logD in data set [7] of 0.8. The molecule also had an IC50 against DNA gyrase subunit B of under 10 nM. For the same molecule, in data set [8], the concentration in solution (solubility) was 770 µM (≈ 461 µg/mL).

Turning to `CO[C@H]1CN(c2nc(-c3cn(C)cn3)c(C(=O)O)s2)CC[C@H]1NC(=O)c1[nH]c(C)c(Cl)c1Cl`, the MIC in the data set with Staphylococcus aureus [1] was 0.13 µg/mL (≈ 0.253 µM); with Escherichia coli [3] it was 16 µg/mL (≈ 31.2 µM); in the data set on Staphylococcus aureus [4] it was 0.13 µg/mL (≈ 0.253 µM); in the data set with Escherichia coli [5], under 0.06 µg/mL; in the data set with Moraxella catarrhalis, under 0.06 µg/mL; in the data set with Streptococcus pneumoniae, under 0.06 µg/mL. Moreover, the MIC was under 0.06 µg/mL with Streptococcus pyogenes and 2 µg/mL (≈ 3.9 µM) in the data set with Haemophilus influenzae. Also, the fraction unbound in [2] worked out at 0.019. Further, the Ratio in data set [6] turned out to be 6.8. The same molecule had a logD in [7] of 2.5. Besides, the IC50 at DNA gyrase subunit B was under 10 nM. In data set [8], this molecule came in with a solubility of 3 µM (≈ 1.54 µg/mL).

As to `CO[C@H]1CN(c2nc(C(=O)O)c(C)s2)CC[C@H]1NC(=O)c1[nH]c(C)c(Cl)c1Cl`, the MIC is 0.13 µg/mL (≈ 0.291 µM) in the data set on Staphylococcus aureus [1]; over 8 µg/mL in the data set on Escherichia coli [3]; 0.13 µg/mL (≈ 0.291 µM) with Staphylococcus aureus [4]; 0.25 µg/mL (≈ 0.559 µM) in the data set on Escherichia coli [5]; 0.063 µg/mL (≈ 0.141 µM) in the data set on Moraxella catarrhalis; 0.031 µg/mL (≈ 0.0693 µM) with Streptococcus pneumoniae. The results for the MIC against Streptococcus pyogenes and in the data set with Haemophilus influenzae were 0.063 µg/mL (≈ 0.141 µM) and 0.25 µg/mL (≈ 0.559 µM), respectively. Besides, the fraction unbound in [2] came out at 0.007. The Ratio in [6] is given as 19. In addition, the logD in [7] stood at 1.2. Moreover, the IC50 on DNA gyrase subunit B is under 10 nM. Besides, the solubility in data set [8] was over 1000 µM.

Take `COCn1ccnc1-c1nc(N2CC[C@@H](NC(=O)c3[nH]c(C)c(Cl)c3Cl)[C@@H](OC)C2)sc1C(=O)O`: the MIC is under 0.06 µg/mL with Staphylococcus aureus [1]; 16 µg/mL (≈ 29.4 µM) in the data set with Escherichia coli [3]; 0.25 µg/mL (≈ 0.46 µM) in the data set on Escherichia coli [5]; under 0.06 µg/mL with Moraxella catarrhalis; under 0.06 µg/mL with Streptococcus pneumoniae; under 0.06 µg/mL in the data set on Streptococcus pyogenes. Moreover, the MIC in the data set on Haemophilus influenzae was 0.5 µg/mL (≈ 0.92 µM). The same molecule registered a fraction unbound in [2] of 0.071. Further, the clearance in [9] was 27 mL/min/kg. In [6], the Ratio is recorded as under 0.9. In [7], the logD was determined as 0.24. For the same molecule, at DNA gyrase subunit B, the IC50 was under 10 nM. In data set [8], this molecule yielded a solubility of 170 µM (≈ 92.4 µg/mL).

Regarding `CO[C@H]1CN(c2nc(C(=O)NC3COC(C)(C)OC3)c(C(=O)O)s2)CC[C@H]1NC(=O)c1[nH]c(C)c(Cl)c1Cl`, the MIC was under 0.06 µg/mL in the data set with Staphylococcus aureus [1]; 14 µg/mL (≈ 23.7 µM) in the data set with Escherichia coli [3]; 0.76 µg/mL (≈ 1.29 µM) in the data set on Escherichia coli [5]; 0.008 µg/mL (≈ 0.0135 µM) in the data set with Moraxella catarrhalis; 0.016 µg/mL (≈ 0.0271 µM) in the data set on Streptococcus pneumoniae; 0.016 µg/mL (≈ 0.0271 µM) against Streptococcus pyogenes. The MIC in the data set on Haemophilus influenzae was determined as 0.16 µg/mL (≈ 0.271 µM). In data set [2], the fraction unbound is 0.036. Moreover, the clearance in [9] was found to be 38 mL/min/kg. In addition, in data set [6], the Ratio is under 1.8. This molecule also yielded a logD in data set [7] of 1.2. The same molecule returned an IC50 at DNA gyrase subunit B of under 10 nM. In addition, the solubility in data set [8] is over 1000 µM.

For `CO[C@H]1CN(c2nc(C(=O)NCCN3CCOCC3)c(C(=O)O)s2)CC[C@H]1NC(=O)c1[nH]c(C)c(Cl)c1Cl`, the MIC in the data set with Staphylococcus aureus [1] is 0.25 µg/mL (≈ 0.424 µM); in the data set with Escherichia coli [3], over 8 µg/mL; in the data set with Staphylococcus aureus [4] it was 0.5 µg/mL (≈ 0.848 µM); in the data set on Escherichia coli [5], 0.25 µg/mL (≈ 0.424 µM); in the data set on Moraxella catarrhalis, 0.031 µg/mL (≈ 0.0526 µM); in the data set with Streptococcus pneumoniae, 0.031 µg/mL (≈ 0.0526 µM). In addition, the MIC was 0.031 µg/mL (≈ 0.0526 µM) against Streptococcus pyogenes and 0.25 µg/mL (≈ 0.424 µM) in the data set on Haemophilus influenzae. For the same molecule, the fraction unbound in [2] amounted to 0.054. Moreover, in [6], the Ratio is on record as 9.2. The molecule also displayed a logD in data set [7] of 1. For the same molecule, on DNA gyrase subunit B, the IC50 was under 10 nM. This molecule also came in with a solubility in data set [8] of over 1000 µM.

The values above are taken from ChEMBL document CHEMBL3352173, “Optimization of pyrrolamide topoisomerase II inhibitors toward identification of an antibacterial clinical candidate (AZD5099)” (J Med Chem, 2014).
